The record followed here is ChEMBL document CHEMBL4373708 (J Med Chem, 2019).

A word on the Tmax: it is the time from dosing to the highest level. Usually Cmax stands for the maximum level reached in the sampled fluid or tissue. By AUC is commonly meant the area under the concentration-time curve, a measure of exposure. A higher AUC goes with high exposure.

Activity calls are given as the source filed them. The calls are words filed in the database; no cut-off is given here.

Series [1] is described as follows: Tmax in mouse at 10 mg/kg, po by LC-MS analysis. The class given is ADME, organism-based. As to conditions: in vivo. In outline:
(§1)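 Single intraperitoneal or oral dose in mice at 5 mg/kg (vehicle: saline with 5% DMSO and 10% Kolliphor HS 15) or 10 mg/kg (vehicle: PBS with 5% DMSO and 20% (2-hydroxypropyl)-β-cyclodextrin). Blood taken by retroorbital puncture at set times, serum separated by centrifugation at 4000 g for 20 min at 24 °C, compound quantified by LC/MS.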

Series [2] is described as follows: Tmax in mouse at 10 mg/kg, ip by LC-MS analysis. The class given is ADME, organism-based. As to conditions: in vivo. In outline: as §1
Series [3] can be described thus: Cmax in mouse at 10 mg/kg, ip by LC-MS analysis. Format: ADME, organism-based. On the set-up: dose 10 mg/kg, route intraperitoneal. As to conditions: in vivo. Put shortly:
as §1

Series [4] in a line: Cmax in mouse at 10 mg/kg, po by LC-MS analysis. The conditions noted are these: in vivo. The class given is ADME, organism-based. Further details: dose 10 mg/kg, route oral. In outline:
as §1

A short description of series [5]: Toxicity in CD-1 mouse assessed as effect on stool weight at 10 mg/kg, po administered via gavage for 1 hr. The class given is organism-based. As to conditions: in vivo. Put shortly:
(§2)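 Female CD1 mice aged 8–10 weeks without loperamide: 10 mg/kg compound or vehicle (PBS with 5% DMSO and 20% (2-hydroxypropyl)-β-cyclodextrin) by gavage, 1 h before ip injection of loperamide vehicle (5% ethanol in PBS). Mice were caged singly in metabolic cages and stool collected 3 h for weight, pellet count and water content (dried 80 °C, 24 h).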

Series [6] has as its target T1, Solute carrier family 26 member 9 (Homo sapiens) (UniProt Q7LBE3).
T1 sequence (whole entry): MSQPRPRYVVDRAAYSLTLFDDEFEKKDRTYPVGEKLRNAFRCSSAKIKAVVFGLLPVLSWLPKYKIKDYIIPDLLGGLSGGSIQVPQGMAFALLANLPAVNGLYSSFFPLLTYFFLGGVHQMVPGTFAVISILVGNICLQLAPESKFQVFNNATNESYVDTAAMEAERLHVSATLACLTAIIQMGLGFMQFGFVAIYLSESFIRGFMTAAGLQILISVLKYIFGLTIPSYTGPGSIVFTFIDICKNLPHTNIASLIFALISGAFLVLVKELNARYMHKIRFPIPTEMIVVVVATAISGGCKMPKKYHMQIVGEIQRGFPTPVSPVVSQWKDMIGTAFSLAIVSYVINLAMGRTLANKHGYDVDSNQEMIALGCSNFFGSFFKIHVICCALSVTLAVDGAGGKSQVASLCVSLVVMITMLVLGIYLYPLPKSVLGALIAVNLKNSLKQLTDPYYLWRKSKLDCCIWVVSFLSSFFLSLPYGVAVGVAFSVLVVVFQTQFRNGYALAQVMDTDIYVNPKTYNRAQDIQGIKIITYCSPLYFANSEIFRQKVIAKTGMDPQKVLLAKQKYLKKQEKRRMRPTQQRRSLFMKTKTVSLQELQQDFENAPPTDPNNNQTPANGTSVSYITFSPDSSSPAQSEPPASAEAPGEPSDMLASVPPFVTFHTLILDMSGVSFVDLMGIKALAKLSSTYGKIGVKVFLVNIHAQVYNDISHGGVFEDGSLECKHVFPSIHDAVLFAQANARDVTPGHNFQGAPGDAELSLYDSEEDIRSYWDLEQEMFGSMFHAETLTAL
In words: Inhibition of human slc26a9 expressed in FRT cells co-expressing EYFP-H148Q/I152L/F46L assessed as reduction in protein-mediated chloride/iodide exchange at 10 uM preincubated for 10 mins followed by NaI-substituted PBS addition and measured by YFP-based fluorescence assay. The class given is cell-based. In outline:
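FRT cells expressing the given slc26 transporter plus EYFP-H148Q/I152L/F46L were preincubated 10 min with 0 or 10 µM compound in PBS. Iodide-substituted PBS was then added (140 mM NaCl replaced by NaI). The rate of YFP fluorescence quenching gave chloride/iodide exchange.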

Series [7] is described as follows: Drug level in mouse serum at 10 mg/kg, po or ip measured after 72 hrs by LC-MS analysis. Format: ADME, organism-based. As to conditions: read-out: Drug uptake. Put shortly:
as §1

Series [8] relates to Mus musculus. Briefly: Anti-absorptive activity in loperamide-induced CD-1 mouse model of constipation assessed as improvement in stool weight at 3 mg/kg, po administered via gavage for 1 hr prior to loperamide challenge and measured after 3 hrs. The class given is functional, organism-based. In outline: (§3)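 Mice were held singly in metabolic cages with food and water. Stool was collected 3 h for weight and pellet count; water content = (wet−dry)/wet after drying 24 h at 80 °C. 5-8 mice/group, one-way ANOVA with Newman-Keuls.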

The test system of series [9] is Mus musculus. In words: Anti-absorptive activity in loperamide-induced CD-1 mouse model of constipation assessed as improvement in fecal pellet number at 3 mg/kg, po administered via gavage for 1 hr prior to loperamide challenge and measured after 3 hrs. Format: functional, organism-based. In outline: as §3
The test system of series [10] is Mus musculus. Briefly: Anti-absorptive activity in loperamide-induced CD-1 mouse model of constipation assessed as improvement in stool water content at 3 mg/kg, po administered via gavage for 1 hr prior to loperamide challenge and measured after 3 hrs. Format: functional, organism-based. Put shortly: as §3
Series [11] in a line: Toxicity in CD-1 mouse assessed as effect on fecal pellet number at 10 mg/kg, po administered via gavage for 1 hr. The class given is organism-based. As to conditions: in vivo. Put shortly:
as §2

Series [12] deals with Mus musculus. Briefly: Anti-absorptive activity in loperamide-induced CD-1 mouse model of constipation assessed as stool hydration at 1 mg/kg, po administered via gavage for 1 hr prior to loperamide challenge and measured after 3 hrs relative to control. The class given is functional. In outline: as §3
Series [13] in a line: AUC in mouse at 10 mg/kg, po by LC-MS analysis. Format: ADME, organism-based. The conditions noted are these: in vivo. Put shortly: as §1
Series [14] in a line: AUC in mouse at 10 mg/kg, ip by LC-MS analysis. The class given is ADME, organism-based. The conditions noted are these: in vivo. Put shortly: as §1
The nature of series [15]: AUC in mouse at 5 mg/kg, ip by LC-MS analysis. Format: ADME, organism-based. As to conditions: in vivo. In outline: as §1
The nature of series [16]: AUC in mouse at 5 mg/kg, po by LC-MS analysis. The class given is ADME, organism-based. The conditions noted are these: in vivo. In outline:
as §1

Series [17] in a line: Tmax in mouse at 5 mg/kg, po by LC-MS analysis. The class given is ADME, organism-based. As to conditions: in vivo. Put shortly:
as §1

Series [18] is described as follows: Tmax in mouse at 5 mg/kg, ip by LC-MS analysis. Format: ADME, organism-based. The conditions noted are these: in vivo. Put shortly:
as §1

Series [19] is described as follows: Cmax in mouse at 5 mg/kg, po by LC-MS analysis. The class given is ADME, organism-based. Further details: dose 5 mg/kg, route oral. The conditions noted are these: in vivo. Put shortly: as §1
Series [20] is described as follows: Cmax in mouse at 5 mg/kg, ip by LC-MS analysis. Format: ADME, organism-based. On the set-up: dose 5 mg/kg, route intraperitoneal. The conditions noted are these: in vivo. In outline:
as §1

In series [21] the test system is Mus musculus. In words: Anti-absorptive activity in loperamide-induced CD-1 mouse model of constipation assessed as improvement in stool weight at 5 mg/kg, po administered via gavage for 1 hr prior to loperamide challenge and measured after 3 hrs. Format: functional, organism-based. Put shortly:
(§4)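 Female CD1 mice aged 8–10 weeks were gavaged with 5 mg/kg compound or vehicle 1 h before ip loperamide (0.3 mg/kg in 5% ethanol/PBS). Mice were kept singly in metabolic cages and stool collected for 3 h. Total weight and pellet number were recorded; water content = (wet−dry)/wet after drying at 80 °C for 24 h. Mean ± S.E.M., 4-6 mice per group.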

Series [22] in a line: Drug uptake in mouse serum at 5 mg/kg, po or ip measured after 16 hrs by LC-MS analysis. Format: ADME, organism-based. As to conditions: in vivo. In outline:
as §1

Series [23] concerns Mus musculus. In words: Anti-absorptive activity in loperamide-induced CD-1 mouse model of constipation assessed as improvement in fecal pellet number at 5 mg/kg, po administered via gavage for 1 hr prior to loperamide challenge and measured after 3 hrs. The class given is functional, organism-based. In outline: as §4
Series [24] deals with Mus musculus. In words: Anti-absorptive activity in loperamide-induced CD-1 mouse model of constipation assessed as improvement in stool water content at 5 mg/kg, po administered via gavage for 1 hr prior to loperamide challenge and measured after 3 hrs. The class given is functional, organism-based. Put shortly: as §4

As to `Cc1c(CC(=O)O)c(=O)oc2c(C)c(OCc3cccc(I)c3)ccc12`, the time to peak (Tmax) in [1] came out at 390 min; in series [2], 30 min. Besides, the Cmax in series [3] came out at 29.1 µM; in series [4], 4.7 µM. In addition, the Activity entry is listed as “Non-Toxic” in series [5], “Non-Toxic” in series [11] and above 50% in the series on Mus musculus [12]. The inhibition entry in [6] was “inactive”. Moreover, the concentration at 72 h in series [7] worked out at 1 µM. Further, the outcome in the series with Mus musculus [8], in the series on Mus musculus [9] and in the series with Mus musculus [10] was Active. Moreover, the AUC turned out to be 130 µM·h in series [13] and 331 µM·h in series [14].

On to `Cc1c(CC(=O)O)c(=O)oc2c(C)c(OCc3cccc(C(F)(F)F)c3)ccc12`, for which the AUC in series [15] stood at 418 µM·h; in [16] it was 69 µM·h. Moreover, the time to peak (Tmax) in series [17] and in [18] was 48 min each time. The Cmax is 12.9 µM in [19] and 70.2 µM in [20]. For the same compound, the outcome with Mus musculus [21], in the series with Mus musculus [23] and in the series with Mus musculus [24] was Active. In addition, in series [6], the inhibition entry is “inactive”. Moreover, the Drug uptake result in series [22] was “Active”.
